Article PMC10228392 (mAbs, 2023)
Residue numbers refer to the chain shown, from its start. Numbers in names are those of the source.

Tests used:
α-caff VHH = tested on: α-caff VHH; parameters: species or system llama; conditions: binding to anti-caffeine VHH
Method in brief: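 Anti-caffeine VHH was dialysed overnight against PBS pH 7.4. Test compound at 50 µM in the syringe was titrated into 10 µM VHH in the cell at 25°C, as 27 injections of 10 µL.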

VHH:VHH dimer = assay: Analytical ultracentrifugation, sedimentation equilibrium; assay type: binding; conditions: with vs without stoichiometric caffeine
Method in brief: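 Sedimentation equilibrium on tag-free, E. coli-expressed anti-caffeine VHH (WT, and F47R with caffeine) at 3, 10 and 30 µM, alone or with stoichiometric caffeine (1.5, 5, 15 µM), at 20°C. Cells were spun 24 h at 27,000, 32,000 and 44,000 rpm and scanned at 294, 260 and 236 nm. All speeds and concentrations were analysed globally: a single-exponential fit gave weight-averaged MW, then a monomer-dimer fit gave assembly constants.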

[1] = Guanidinium hydrochloride chemical unfolding by circular dichroism; assay type: physicochemical; conditions: 25°C
[2] = biological target: anti-caffeine VHH produced through grafting CDR regions (Caffgraft); assay: AUC
[3] = biological target: anti-caffeine VHH produced through grafting CDR regions (Caffgraft); assay: AUC; remark: listed apart in the source
[4] = biological target: anti-caffeine VHH produced through grafting CDR regions (Caffgraft); assay: ITC
[5] = Isothermal titration calorimetry
Method in brief: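 Single arginine interface variants were made by site-directed mutagenesis and expressed in E. coli, and the tag was removed. For low-affinity binding (Turnbull method), 1 mM caffeine was titrated into 100 µM VHH variant, with stoichiometry fixed at n = 0.5 in the fit. Protein concentration came from ε280 30,035 M−1 cm−1 (F47R, V104R) or 28,545 M−1 cm−1 (Y106R).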

## Cn1c(=O)c2c(ncn2CC(=O)O)n(C)c1=O [theophylline-7-acetic acid]
α-caff VHH
  ΔΔG° penalty (loss in affinity) relative to caffeine: ~1.5 kcal/mol

B1: anti-caffeine VHH produced through grafting CDR regions (Caffgraft) (VHH)
VHH: QVQLVESGGGLVQAGGSLRLSCTASGRTGTIYSMAWFRQAPGKEREFLATVGWSSGITYYMDSVKGRFTISRDKGKNTVYLQMDSLKPEDTAVYYCTATRAYSVGYDYWGQGTQVTVSS
VHH:VHH dimer
  fold higher observed dimerization affinity on caffeine binding: ~28 fold
[1]
  loss of stability (ΔGu) relative to anti-RNase A VHH: approximately 1.5 kcal/mol
[1]; guanidinium hydrochloride
  m-value: 2.62 ± 0.06 kcal mol^−1M^−1
[1]; guanidinium hydrochloride, PBS pH 7.4, 10 μM VHH
  ΔGu: 7.6 ± 0.2 kcal/mol
[2]
  Kd: 23.5 µM
  stoichiometry N: 2
[3]
  Kd: 0.848 µM
[4]
  Kd: 13.1 µM

B2: α-caff VHH-F47R: anti-caffeine VHH dimer interface variant with arginine at F47 (Kabat numbering) (antibody, V domains shown)
VH: B1 VHH with F47R
[5]
  ΔΔG° (weaker caffeine binding affinity than anti-caffeine VHH): > 5 kcal/mol
